Where only a bound is given, the exact number is not on record here.

For data set [1], the species on record is Rattus norvegicus. In words: Intrinsic activity at rat MT2 receptor expressed in CHO-Galpha16 cells assessed as Ca2+ mobilization after 20 mins by FLIPR assay relative to agomelatine. It is filed as cell-based. Put shortly:
(§1)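 CHO-Galpha16 cells expressing rat MT1 or MT2, plated 24 h ahead, loaded with Fluo4-AM (1.5 final) plus pluronic acid in HBSS/20 mM HEPES/0.1% BSA pH 7.4 with 2.5 mM probenecid, 1 h at 37 °C, then washed. Ca2+ read by FLIPR. Agonist mode: 15 s baseline, compound added, 3 min read. Antagonist mode: compound preincubated 20 min at room temperature, then melatonin at EC80, 3 min read.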

Data set [2] relates to CHO-Galpha16. The data set is described as follows: Intrinsic activity at rat MT1 receptor expressed in CHO-Galpha16 cells assessed as Ca2+ mobilization after 20 mins by FLIPR assay relative to ramelteon. In kind it is cell-based. The gist of the method: as §1
(Calcium flux is commonly read through the fluorescence of an indicator in the cells.)

The nature of data set [3]: Displacement of [3H]melatonin from rat MT1 receptor expressed in CHO-Galpha16 cells. It is filed as cell-based. Put shortly:
(§2)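 Rat MT1 or MT2 membranes from CHO-Galpha16 cells incubated with [3H]-melatonin (0.5 nM final, 80 Ci/mmol) in 50 mM Tris/HCl pH 7.4, 5 mM MgCl2. Nonspecific binding defined with excess melatonin. Stopped by rapid GF/B filtration with five ice-cold washes. Ki from IC50 via Cheng–Prusoff.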

Data set [4] can be described thus: Binding affinity to rat MT2 receptor expressed in CHO-Galpha16 cells assessed as Ca2+ mobilization after 20 mins by FLIPR assay. It is filed as cell-based. The gist of the method: as §1
The nature of data set [5]: Binding affinity to rat MT1 receptor expressed in CHO-Galpha16 cells assessed as Ca2+ mobilization after 20 mins by FLIPR assay. It is filed as cell-based. The gist of the method: as §1
Data set [6] is described as follows: Displacement of [3H]melatonin from rat MT2 receptor expressed in CHO-Galpha16 cells. It is filed as cell-based. The gist of the method: as §2
On the technique in general: Loss of bound radioactivity is the signal in a displacement assay; it reports binding, not function.

Data set [7] has as its system CHO-Galpha16. In words: Inhibition of rat MT2 receptor expressed in CHO-Galpha16 cells relative to control. It is filed as cell-based. The conditions noted are these: dose or concentration not given here. The gist of the method:
as §1

The nature of data set [8]: (§3) Ratio of Ki for rat MT1 to Ki for rat MT2. Put shortly: as §2
Data set [9] can be described thus: Agonist activity at human MT2 receptor. It is filed as functional.
Data set [10] in a line: Agonist activity at human MT1 receptor. In kind it is functional.
Data set [11] concerns CHO-Galpha16. In words: Inhibition of rat MT1 receptor expressed in CHO-Galpha16 cells relative to control. It is filed as cell-based. Set-up: concentration or dose not given beside the values. As to conditions: dose or concentration not given here. The gist of the method:
as §1

Data set [12] can be described thus: Drug level in rat brain at 10 mg/kg, ip after 1 hr. It is filed as ADME, organism-based. The arrangement: dose 10 mg/kg, route intraperitoneal. The conditions noted are these: read-out: Drug uptake. The gist of the method: (§4)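 Rats dosed 10 mg/kg IP, with brain and plasma concentrations taken at 1 h. Vehicle varied: 20% HP-bCD, 15% Solutol, or 10% DMSO with 2.5% PEG400 in 15% Solutol. B/P is the brain-to-plasma concentration ratio.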

In data set [13] the test system is Liver microsomes. In words: Intrinsic clearance in human liver microsome at 1 uM by LC/MS analysis. It is filed as ADME. Put shortly: (§5)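 Compound at 1 µM incubated with liver microsomes (0.5 mg/mL protein) and an NADPH-regenerating system, sampled at 0, 5, 15, 30 and 60 min. Quenched, centrifuged supernatants analysed by LC/MS for remaining parent to estimate T1/2.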
Background: Liver microsomes are vesicles of endoplasmic reticulum, rich in cytochrome P450 enzymes.

Data set [14] is described as follows: Ratio of drug level in rat brain to plasma at 10 mg/kg, ip after 1 hr. Set-up: dose 10 mg/kg, route intraperitoneal. In kind it is ADME, organism-based. Put shortly: as §4
The species named for data set [15] is Rattus norvegicus. The description is as §3. The gist of the method:
as §2

The test system of data set [16] is Liver microsomes. The data set is described as follows: Intrinsic clearance in rat liver microsome at 1 uM by LC/MS analysis. In kind it is ADME. Put shortly: as §5
The nature of data set [17]: Drug level in rat plasma at 10 mg/kg, ip after 1 hr. In kind it is ADME, organism-based. The conditions noted are these: read-out: Drug uptake. Set-up: dose 10 mg/kg, route intraperitoneal. The gist of the method: as §4

With `COc1cccc(N2CCC[C@@H](NC(=O)C3CC3)C2)c1`, the Intrinsic activity in data set [1] worked out at 23%; in [2] it was 30%. Besides, the Ki is 1000 nM in data set [3] and 95 nM in [6]. Further, the figures for the EC50 in data set [4] and in data set [5] were 93 nM and 3500 nM, respectively. In addition, the IC50 in data set [6] worked out at 10 nM. Further, in data set [7], the inhibition amounted to 97%.
In the case of `COc1cccc(N2CCCC(NC(=O)C3CC3)C2)c1` (racemic), the Intrinsic activity in data set [1] turned out to be 99%; in data set [2], 85%. Also, the Ki ratio (MT1/MT2) in [8] came out at 5.6. In addition, the IC50 in [3] and in data set [6] was more than 10000 nM each time. Also, the Ki in [3] was 15 nM; in [6], 2.7 nM. In addition, the EC50 in data set [4] was 2.9 nM; in data set [5] it was 9.7 nM.
Take `CCCC(=O)N[C@H]1CCN(c2cccc(OC)c2)C1`: the Ki was 2.6 nM in [9] and 3.7 nM in data set [10].
In the case of `O=C(N[C@H]1CCCN(c2cccc(OCCO)c2)C1)C1CC1`, the figures for the Intrinsic activity in [1] and in data set [2] were 12% and 3%, respectively. Besides, the inhibition stood at 91% in [11] and 94% in data set [7]. The IC50 in data set [3] came out at 930 nM; in [6], 31 nM. In addition, the Ki was 610 nM in data set [3] and 150 nM in [6]. For the same compound, the EC50 in data set [4] and in data set [5] was more than 10000 nM in each case.
On to `COc1cccc(C2CCN(C(=O)C3CC3)CC2)c1`, for which the concentration at 1 h in data set [12] was 540 nM; in data set [17], 390 nM. Further, the Intrinsic activity in [1] is 74%; in [2] it was 41%. Further, the clearance came out at 29 µL/min/mg in data set [13] and 91 µL/min/mg in data set [16]. In addition, in [14], the Kp at 1 h was 1.4. In addition, the Ratio Ki in data set [15] was found to be 4. Further, the Ki amounted to 40 nM in [3] and 10 nM in [6]. Besides, the EC50 was 9.5 nM in data set [4] and 65 nM in data set [5].
For `COc1cc(N2CCC[C@@H](NC(=O)C3CC3)C2)ccc1Cl`, the Intrinsic activity in data set [1] was found to be 23%; in data set [2], 19%. The Ratio Ki in data set [15] was 4. The results for the inhibition in data set [11] and in data set [7] were 94% and 98%, respectively. The IC50 in data set [3] amounted to 440 nM; in data set [6], 24 nM. The Ki is 130 nM in [3] and 31 nM in data set [6]. Moreover, the EC50 in [4] and in data set [5] was more than 10000 nM in each case.

The term Ki denotes the dissociation constant of the complex between target and ligand, obtained from inhibition or displacement. As usually defined, the EC50 is the midpoint of the concentration-response curve. As a reminder, the IC50 is the concentration that gives 50% inhibition. As a reminder, the inhibition is how much of the control response was suppressed. Broadly, the Kp is the ratio of the level in a tissue or fluid to that in plasma or blood.
